Screens from PubChem.
CHO parental Ca – signal in parental CHO cells, OX1R antagonist counter-screen; AID 463079; 0.63% of 330,000 active; parental CHO-K1, ATP-induced calcium, Fluo-8 fluorescence; inhibition, % at 5.6 µM;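 active = inhibition above that plate's mean sample inhibition plus 3 SD, cut at about 26% in these data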;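 also: 0% = ATP-challenged DMSO wells and 100% = DMSO wells without ATP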
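test system = CHO parental line | reagent = ATP stimulus | measured by = intracellular calcium via Fluo-8 no-wash fluorescent dye | control set = ATP and no-ATP DMSO wells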
OX1R antag-1 – blocks the human orexin 1 receptor; 1.8% of 330,000 active; OX1R-expressing cells, FRET antagonist read-out; inhibition, % at 6.6 µM; in the data active = inhibition mostly above about 38%, no sharp cut-off; inactive = mostly below about 40%;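 also: 0% = agonist challenge alone and 100% = reference antagonist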
Target sequence (O43613 whole entry, looked up): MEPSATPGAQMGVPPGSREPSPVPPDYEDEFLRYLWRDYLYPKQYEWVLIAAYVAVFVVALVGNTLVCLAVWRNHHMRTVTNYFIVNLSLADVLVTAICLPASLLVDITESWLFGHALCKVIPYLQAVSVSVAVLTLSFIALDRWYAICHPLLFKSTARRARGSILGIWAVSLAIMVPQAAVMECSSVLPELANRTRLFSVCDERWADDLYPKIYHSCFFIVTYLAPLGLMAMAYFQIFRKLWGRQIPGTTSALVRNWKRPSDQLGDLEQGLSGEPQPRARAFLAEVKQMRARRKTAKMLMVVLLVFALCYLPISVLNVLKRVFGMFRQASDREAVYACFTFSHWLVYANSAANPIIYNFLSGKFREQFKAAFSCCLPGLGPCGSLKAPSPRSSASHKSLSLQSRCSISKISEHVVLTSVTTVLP
GalR3 antag – human GalR3 antagonism. O60755. HEK293 GalR3-CNG cAMP membrane potential fluorescence; galR3 body fused to GalR1 C-terminus. inhibition, % at 3 µM. 0.44% of 360,000 active. AID 651719;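 active = inhibition above the screen-wide average plus 3 SD, cut at about 13% in these data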;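 also: forskolin and galanin both at EC90 stimulate the cells; cAMP rise reported by CNG channel membrane potential dye signal; 0% = forskolin plus galanin with DMSO and 100% = forskolin alone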
Target sequence (O60755 1-299 limits assumed): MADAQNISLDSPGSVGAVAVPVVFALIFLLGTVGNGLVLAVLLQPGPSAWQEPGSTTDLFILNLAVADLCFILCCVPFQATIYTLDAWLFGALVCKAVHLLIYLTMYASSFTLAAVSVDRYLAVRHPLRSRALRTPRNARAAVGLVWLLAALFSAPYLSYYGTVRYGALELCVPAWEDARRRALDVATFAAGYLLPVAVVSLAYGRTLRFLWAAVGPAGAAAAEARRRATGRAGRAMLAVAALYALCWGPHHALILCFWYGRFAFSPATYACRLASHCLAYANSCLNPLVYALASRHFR
TAAR1 agonist – human TAAR1 agonism; 0.99% of 360,000 active; activation, % at 3 µM; AID 624467; CHO RD-HGA16 TAAR1, Fluo-8 calcium fluorescence; vehicle wells 0%, saturating PEA agonist 100%; Q96RJ0;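 active = activation above the mean activation of all test compounds in the run plus 3 SD, cut at about 38% in these data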
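System: CHO-derived RD-HGA16 cells with stable Gα16 and human TAAR1 / Times: 17-24 h plating, Fluo-8 75 min 37 °C, 30 min RT / Technique: calcium-sensitive Fluo-8 signal, excitation 470-495, emission 515-575 nm / Measure: % activation relative to PEA EC100 response / Benchmarks: DMSO and PEA EC100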
OX1R antag-2 – human HCRTR1 antagonism; O43613; CHO/OX1R cells, Fluo-8 calcium fluorescence, orexin A; inhibition, % at 5 µM; 0.43% of 330,000 active; AID 434989;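 active = inhibition above its plate's threshold, mean inhibition of all tested compounds on the plate plus 3 SD, cut at about 37% in these data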;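 also: 0% = orexin A challenge wells and 100% = SB-334867-A antagonist wells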
TAAR1 antagonist – human TAAR1 antagonism | CHO RD-HGA16 TAAR1, Fluo-8 calcium fluorescence, antagonist | inhibition, % at 3 µM | 1.5% of 360,000 active | AID 624466;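 active = inhibition above a per-plate cutoff, the mean inhibition of test compounds on that plate plus 3 SD, cut at about 49% in these data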;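 also: 0% = DMSO plus EC80 beta-PEA response and 100% = DMSO alone without agonist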
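System: CHO RD-HGA16 cells bearing hTAAR1. Reagent: EC80 β-phenethylamine stimulus. Schedule: seeding 17-24 h prior, 75-min 37 °C, 30-min RT dye loading. Signal: Fluo-8 intracellular calcium dye fluorescence, real-time kinetic reads. Read-out: % inhibition from peak post-agonist over basal fluorescence ratio. Benchmarks: vehicle wells and EC80 agonist wells. Replicates: n of 1.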
* hit, by the source's call; . = not tested or not shown. An excerpt weighted towards active compounds, which were near 4.2% of everything screened.

SMILES	CHO parental Ca	OX1R antag-1	GalR3 antag	TAAR1 agonist	OX1R antag-2	TAAR1 antagonist
O=C(NNC(=O)c1cc(-c2cccnc2)nc2ccccc12)Nc1ccc(Cl)cc1	58.8*	31.8	-4.5	13.0	26.6	82.0*
COc1ccccc1CNc1nc(Nc2ccc(C)cc2C)c2sccc2n1	.	.	-10.8	3.4	.	28.7
CSCCC(NC(=O)c1ccc([N+](=O)[O-])cc1Cl)C(=O)OC(C)C(=O)NCc1ccco1 (stereo unspecified)	-15.6	49.4*	-1.9	-0.9	-22.8	-22.0
Cc1cccc2sc(N3CCN(C(=O)C4COc5ccccc5O4)CC3)nc12 (stereo unspecified)	-10.8	3.4	-1.7	49.9*	-22.6	42.4
CC1CCCC(C)N1C(=O)COC(=O)CSc1ccc([N+](=O)[O-])cc1 (stereo unspecified)	.	.	-0.9	0.9	.	-8.0
CCN1CCN(Cc2ccc(NC(=O)c3ccc(C)c(NC(=O)c4ccc5n[nH]nc5c4)c3)cc2C(F)(F)F)CC1	4.3	27.8	-6.3	0.8	-5.0	7.6
CCOC(=O)C1=C(COC(=O)c2ccc([N+](=O)[O-])o2)NC(=O)NC1C (stereo unspecified)	-5.2	29.9*	-4.3	3.2	-15.7	1.6
CC1(C)CC(NC(=O)Cc2ccccc2[N+](=O)[O-])CC(C)(C)N1	0.2	6.0	9.2	0.7	3.6	-12.5
C=CCNC(=O)c1cccc2c1C(=O)c1ccc(N3CCOCC3)cc1S2(=O)=O	-6.3	63.8*	1.0	10.8	-7.2	-2.6
Cc1ccc(NC(=O)C2COc3ccccc3O2)cc1 (stereo unspecified)	-4.6	-3.7	-9.6	3.4	-24.7	6.6
NC(=O)c1c(NC(=O)c2ccc(F)cc2)sc2c1CCC2	-21.2	51.1*	-4.8	0.4	-4.3	11.2
O=[N+]([O-])c1cccc(N/N=C/c2ccc(N3CCOCC3)cc2)c1	23.6	27.7	0.7	13.7	23.0	58.4*
Cc1cc(NC(=O)c2ccc([N+](=O)[O-])cc2)n(CCC#N)n1	8.6	46.5*	-7.5	-0.9	-3.9	-1.4
COc1ccc(C(=O)O/N=C(\N)c2ccc(OC)c(OC)c2)c(OC)c1	-5.8	62.7*	.	.	8.2	.
O=[N+]([O-])c1c(Nc2ccccc2)ccc2nonc12	0.6	63.6*	-2.4	0.2	-2.5	-19.6
Cc1cc(-c2nc3ccccc3o2)c2ccccc2n1	-33.9	45.4*	-4.5	13.7	-20.4	8.7
COc1ccc(CN2CCC(n3nccc3NC(=O)c3cccc(F)c3)CC2)cc1O	4.6	28.5	-2.1	2.8	6.6	-31.5
COc1ccc(/C=N/Nc2ncnc(Cl)c2N)cc1OC	-3.2	55.7*	-0.6	-0.1	-3.7	1.5
FC(F)(F)c1ccc(NC(=S)NCc2ccccc2)cc1	29.8*	17.8	-9.5	13.3	28.1	34.3
CC(C)=CCc1c(O)cc2oc3c(CC=C(C)C)c(O)c(O)c(CC=C(C)C)c3c(=O)c2c1O	-14.8	36.7	-5.8	4.5	6.4	57.5*
CC(C)CN(C(=O)CSc1nnc(-c2ccco2)o1)c1c(N)n(Cc2ccccc2)c(=O)[nH]c1=O	-20.8	67.8*	5.0	2.7	0.5	-21.5
Cc1cccc(CN2C(=O)[C@@H]3Cc4c([nH]c5ccccc45)C(C)(C)N3C2=O)c1	-15.1	9.2	-5.4	11.0	-30.2	47.4
Cc1cc2c(N=O)c(NO)ccc2[nH]1	-32.3	61.6*	.	.	-5.2	.
CC1CCN(c2cc(N(C)CCO)c([N+](=O)[O-])c3nonc23)CC1	-4.5	38.8	-4.5	1.4	-13.2	-14.5
CC(=O)Oc1ccc(C(=O)Nc2ccccc2NC(=O)c2ccc(OC(C)=O)cc2)cc1	8.9	-4.8	-2.8	4.2	5.8	34.9
SMILES	CHO parental Ca	OX1R antag-1	GalR3 antag	TAAR1 agonist	OX1R antag-2	TAAR1 antagonist
CC(=O)NCCNc1nc(NCc2cccs2)nc2ccsc12	.	.	-4.4	33.8	.	23.1
CC(C)CN(C(=O)CCCOc1ccc(Cl)cc1Cl)c1c(N)n(Cc2ccccc2)c(=O)[nH]c1=O	-27.7	38.6*	-5.7	0.5	11.6	-20.9
CC(C)CCNc1ncnc2c1nnn2Cc1ccccc1Cl	-10.3	20.7	-5.9	40.1*	-34.5	20.9
Cc1ccc(-n2c(-c3ccccc3)c[n+]3c2CCC3)cc1	-8.8	22.9	-6.3	6.2	-6.4	-3.8
COc1cc(-c2nc3cnccn3c2Nc2ccc(C(C)C)cc2)ccc1O	37.4*	-3.1	-7.5	21.7	-7.6	39.2
O=C(CCl)Nc1c(C(=O)Nc2ccc3c(c2)OCCO3)oc2ccccc12	-16.2	67.6*	-1.8	-2.8	-6.1	3.3
COc1ccc(C(C)C)cc1S(=O)(=O)NCCCn1ccnc1	-11.5	-0.3	-2.9	4.0	-18.4	-13.0
Clc1ccc2nc(-c3cccc(SC4CCCCC4)c3)c(NCc3ccccc3)n2c1	-30.4	24.7	-6.6	1.2	-24.2	28.6
COc1ccc(N(CC(=O)NCC2CCCO2)S(=O)(=O)c2ccc(C)cc2)cc1OC (stereo unspecified)	-20.0	30.2	-2.3	11.6	-24.3	-8.2
O=C(CCCC(=O)N(CC(=O)NC1CCCC1)c1cccc(F)c1)Nc1ccccn1	-8.1	0.7	-6.6	3.8	-11.6	-6.2
CC(=O)N1CCC(=NNc2ccc(S(N)(=O)=O)cc2[N+](=O)[O-])CC1	1.6	51.3	-7.0	-0.4	1.9	-4.3
O=C(O)CCC(=O)NCCc1cccc(Cl)c1	-13.1	10.0	-4.7	38.2*	-13.3	5.9
CC(COc1ccc(/C=C/c2ccccc2)cc1)[N+](C)(C)C (stereo unspecified)	-2.3	11.3	.	15.8	4.8	12.4
COc1ccc(Cl)cc1NC(=O)CSc1nc2sccc2c(=O)[nH]1	-18.1	62.9*	1.7	8.9	-16.5	-27.1
CN(C)c1nc(N)nc(/C(C#N)=C/C2CC3C=CC2C3)n1 (stereo unspecified)	-9.2	20.9	-4.4	6.1	-22.9	-3.6
Cc1cccc(CNC(=O)c2ccc(NC(=O)C3=CSCCO3)cc2)c1	-8.8	11.9	.	.	-14.1	.
O=C(NCCN1C(=O)S/C(=C\c2cccs2)C1=O)c1ccco1	-30.3	43.7	1.6	-0.4	-22.0	-14.3
COc1ccc(CCNC2=NCCS2)cc1OC	-13.2	-4.4	-2.8	0.2	-9.4	-20.1
COc1cccc(CNC(=O)CN(c2cc(C)cc(C)c2)S(=O)(=O)c2c(C)noc2C)c1	-25.1	46.2*	4.9	1.6	-18.5	-1.4
CC(CC(=O)Nc1ncc([N+](=O)[O-])s1)c1ccccc1 (stereo unspecified)	3.9	35.3*	4.3	3.5	-11.5	13.4
